According to ChEMBL document CHEMBL4680177, “Novel distamycin analogues that block the cell cycle of African trypanosomes with high selectivity and potency” (Eur J Med Chem, 2020):
Values belong to the compound of their own block, whether it stands above or below them. Activity calls are given as the source filed them. The calls are words filed in the database; no cut-off is given here.

How the values were obtained:
[1] = test system: Trypanosoma brucei brucei; experiment: Antitrypanosomal activity against bloodstream form Trypanosoma brucei brucei 427 […] assessed as cell viability at 5 uM after 24 hrs by propidium iodide staining based flow cytometric analysis relative to control; type: functional
Summary of the method: (§1)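 Bloodstream T. b. brucei 427 expressing hGrx1-roGFP2 (line 449_Grx-roGFP2), grown in HMI-9 with 10% FBS, 37 °C, 5% CO2. Biosensor induced with oxytetracycline (1 µg/mL final). Exponential-phase cells seeded at 5×10^5/mL and exposed 24 h to a single 5 µM screen, or to 0.0001–120 µM for EC50. DMSO ≤1% v/v. Viability read by PI exclusion on flow cytometry, expressed relative to DMSO control. EC50 from nonlinear fit; ≥3 replicates, S.D.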

J774 [2] = experiment: Cytotoxicity against mouse J774 cells assessed as reduction in cell viability at 120 uM after 24 hrs by WST-1 assay; type: cell-based; details: j774, 24 h
Summary of the method: (§2)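 J774 murine macrophages in DMEM with 10% FBS, 37 °C, 5% CO2. Exposed 24 h to a 6-point compound series, in triplicate, up to 120 µM with DMSO 1% v/v. Viability read with WST-1 reagent relative to DMSO control and EC50 taken from nonlinear fit. The selectivity index is the macrophage EC50 divided by the trypanosome EC50.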

J774 [3] = experiment: Cytotoxicity against mouse J774 cells assessed as reduction in cell viability >120 uM after 24 hrs by WST-1 assay; type: cell-based; details: j774, 24 h; summary of the method: as §2
[4] = test system: Trypanosoma brucei brucei; experiment: Antitrypanosomal activity against bloodstream form Trypanosoma brucei brucei 427 […] assessed as cell viability upto 60 uM after 48 hrs by propidium iodide staining based flow cytometric analysis; type: functional, organism-based; details: dose microM <=60, time 48.0 hrs
Summary of the method: (§3)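 Viability of bloodstream T. b. brucei 427 redox-reporter line under lower-density conditions: 1.2×10^4 parasites/mL seeded, 48 h exposure, compound tested up to 60 µM. Nifurtimox included as positive control. Viability read by PI exclusion on flow cytometry.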

J774 [5] = experiment: Cytotoxicity against mouse J774 cells assessed as reduction in cell viability after 24 hrs by WST-1 assay; type: cell-based; details: J774, 24 h; summary of the method: as §2
[6] = test system: Trypanosoma brucei brucei; experiment: Antitrypanosomal activity against bloodstream form Trypanosoma brucei brucei 427 […] assessed as cell viability after 48 hrs by propidium iodide staining based flow cytometric analysis; type: functional, organism-based; details: Trypanosoma brucei, 427, 48 h; summary of the method: as §3
[7] = Selectivity ratio of EC50 for antitrypanosomal activity against bloodstream form Trypanosoma brucei brucei 427 assessed as cell viability after 24 hrs to antitrypanosomal activity against bloodstream form Trypanosoma brucei brucei 427 assessed as cell viability after 48 hrs; type: functional
[8] = test system: Trypanosoma brucei brucei; experiment: Antitrypanosomal activity against bloodstream form Trypanosoma brucei brucei 427 […] assessed as cell viability after 24 hrs by propidium iodide staining based flow cytometric analysis; type: functional, organism-based; details: Trypanosoma brucei, 427, 24 h; summary of the method: as §1
[9] = Selectivity index, ratio of EC50 for cytotoxicity against mouse J774 cells to EC50 for antitrypanosomal activity against bloodstream form Trypanosoma brucei brucei 427; type: toxicity, cell-based; details: read-out: Ratio EC50; summary of the method: as §2
[10] = test system: Trypanosoma brucei brucei; experiment: Induction of cell cycle arrest in bloodstream form Trypanosoma brucei brucei 427 assessed as accumulation at S phase at 7 nM after 24 hrs by propidium iodide staining based flow cytometric analysis (reference value: 31%); type: functional
[11] = test system: Trypanosoma brucei brucei; experiment: Induction of cell cycle arrest in bloodstream form Trypanosoma brucei brucei 427 assessed as accumulation at G0/G1 phase at 7 nM after 24 hrs by propidium iodide staining based flow cytometric analysis (reference value: 49%); type: functional
[12] = test system: Trypanosoma brucei brucei; experiment: Induction of membrane permeability in bloodstream form Trypanosoma brucei brucei 427 assessed as change in integrity at EC50 concentration after 4 hrs by propidium iodide staining based flow cytometric analysis
[13] = test system: Trypanosoma brucei brucei; experiment: Induction of oxidative stress in bloodstream form Trypanosoma brucei brucei 427 up to 5 times EC50 concentration after 4 hrs by propidium iodide staining based flow cytometric analysis; type: functional
[14] = test system: Trypanosoma brucei brucei; experiment: Induction of cell cycle arrest in bloodstream form Trypanosoma brucei brucei 427 assessed as accumulation at G2/M phase at 7 nM after 24 hrs by propidium iodide staining based flow cytometric analysis (reference value: 20%); type: functional
[15] = test system: Trypanosoma brucei brucei; experiment: Induction of cell cycle arrest in bloodstream form Trypanosoma brucei brucei 427 assessed as accumulation at G2/M phase at 14 nM after 24 hrs by propidium iodide staining based flow cytometric analysis (reference value: 20%); type: functional
[16] = test system: Trypanosoma brucei brucei; experiment: Induction of cell cycle arrest in bloodstream form Trypanosoma brucei brucei 427 assessed as accumulation at G0/G1 phase at 14 nM after 24 hrs by propidium iodide staining based flow cytometric analysis (reference value: 49%); type: functional
[17] = test system: Trypanosoma brucei brucei; experiment: Induction of cell cycle arrest in bloodstream form Trypanosoma brucei brucei 427 assessed as accumulation at 1K+1N cells at 7 nM after 24 hrs by DAPI. staining based epifluorescence microscopic analysis (reference value: 80%); type: functional
Summary of the method: (§4)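 Parasites at 5×10^5/mL treated 24 h with DMSO 1%, DAC 41 nM, or compound at 12 or 7 nM. Cells fixed in 4% paraformaldehyde for 18 min at room temperature and smeared on slides. Mounted in DAPI medium and scored by epifluorescence microscopy (60X/100X) for kinetoplast/nucleus configuration. At least 50 cells per sample.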

[18] = test system: Trypanosoma brucei brucei; experiment: Induction of cell cycle arrest in bloodstream form Trypanosoma brucei brucei 427 assessed as accumulation at single kinetoplast and septum like or partitioned nucleus cells at 7 nM after 24 hrs by DAPI. staining based epifluorescence microscopic analysis relative to control; type: functional; summary of the method: as §4
DNA [19] = experiment: Competitive binding affinity to Escherichia coli XL-1 pUC18 plasmid DNA at 20 uM after 120 mins by DAPI staining based spectrofluorimetric method relative to control; type: nucleic-acid assay
Summary of the method: (§5)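 pUC18 or pUC18 carrying a T. brucei minicircle, 5 nM in PBS pH 7.4, incubated 30 or 120 min with 20 µM compound or DMSO 1% v/v. DAPI then added to 500 nM final and emission recorded by spectrofluorimetry (ex 358 nm, em 368–600 nm). Fluorescence normalized to the DNA+DMSO+DAPI control set at 100%. Mean ± S.D., n=3.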

DNA [20] = experiment: Competitive binding affinity to Escherichia coli XL-1 pUC18 K-DNA at 20 uM after 120 mins by DAPI staining based spectrofluorimetric method relative to control; type: nucleic-acid assay; summary of the method: as §5
[21] = test system: Trypanosoma brucei brucei; experiment: Antitrypanosomal activity against Trypanosoma brucei brucei AnTaT 1.1 infected in Balb/cJ mouse assessed as reduction in parasitemia at 2.09 to 8.36 mg/kg, ip administered for 7 days and measured up to 17 days; type: functional, organism-based; details: dose 2.09-8.36 mg/kg, time 7.0 day
Summary of the method: (§6)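 Female BalB/cJ mice, 6-8 weeks, ~20 g, infected ip with 10^4 bloodstream T. b. brucei AnTaT 1.1. From day 4 post-infection, groups of 6 dosed ip in 300 µL PBS: daily for 7 days at 2.09 or 8.36 mg/Kg, or one 40 mg/Kg dose; vehicle DMSO 3.3 mg/Kg/day for 7 days. Parasitemia from submandibular blood counted by light microscopy in a Neubauer chamber. Detection limit ≥2.5×10^4 parasites/mL. Kruskal-Wallis test versus vehicle.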

[22] = test system: Trypanosoma brucei brucei; experiment: Antitrypanosomal activity against bloodstream form Trypanosoma brucei brucei 427 assessed as cell viability at 10 nM after 24 hrs by propidium iodide staining based flow cytometric analysis (reference value: 100 +/- 10%); type: functional
[23] = test system: Trypanosoma brucei brucei; experiment: Antitrypanosomal activity against bloodstream form Trypanosoma brucei brucei 427 assessed as cell viability at 1000 nM after 24 hrs by propidium iodide staining based flow cytometric analysis (reference value: 100 +/- 10%); type: functional
[24] = test system: Trypanosoma brucei brucei; experiment: (§7) Antitrypanosomal activity against bloodstream form Trypanosoma brucei brucei 427 […] assessed as cell viability at 10 nM preincubated in heat-inactivated serum for 45 mins followed by culture addition and measured after 24 hrs by propidium iodide staining based flow cytometric analysis (reference value: 98.5 +/- 1.4%); type: functional; details: time 48.0 hrs, in the assay text read “for 24 hrs” for “for 45 mins”
Summary of the method: (§8)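 Compound at 100 µM, with ≤1% v/v DMSO, held 24 h at 37 °C in fresh serum or in serum heat-inactivated at 54 °C for 45 min. It was then added to 449-hGrx-roGFP2 T. brucei cultures at 10 or 1000 nM final. Viability after 24 h was read by PI flow cytometry as in the standard assay. Untreated serum-exposed controls were included; mean ± SD.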

[25] = test system: Trypanosoma brucei brucei; experiment: as §7, with “1000” for “10”; type: functional; details: time 48.0 hrs, in the assay text read “for 24 hrs” for “for 45 mins”; summary of the method: as §8
[26] = test system: Trypanosoma brucei brucei; experiment: as §7, with “fresh” for “heat-inactivated”, “100” for “98.5”, “3.5%)” for “1.4%)”; type: functional; details: time 48.0 hrs, in the assay text read “for 24 hrs” for “for 45 mins”; summary of the method: as §8
[27] = test system: Trypanosoma brucei brucei; experiment: as §7, with “1000” for “10”, “fresh” for “heat-inactivated”, “100” for “98.5”, “3.5%)” for “1.4%)”; type: functional; details: time 48.0 hrs, in the assay text read “for 24 hrs” for “for 45 mins”; summary of the method: as §8
[28] = test system: Trypanosoma brucei brucei; experiment: Induction of cell cycle arrest in bloodstream form Trypanosoma brucei brucei 427 assessed as accumulation at G2/M phase at 41 nM after 24 hrs by propidium iodide staining based flow cytometric analysis (reference value: 20%); type: functional
[29] = test system: Trypanosoma brucei brucei; experiment: Induction of cell cycle arrest in bloodstream form Trypanosoma brucei brucei 427 assessed as accumulation at G0/G1 phase at 41 nM after 24 hrs by propidium iodide staining based flow cytometric analysis (reference value: 49%); type: functional
[30] = test system: Trypanosoma brucei brucei; experiment: Induction of cell cycle arrest in bloodstream form Trypanosoma brucei brucei 427 assessed as accumulation at 1K+1N cells at 41 nM after 24 hrs by DAPI. staining based epifluorescence microscopic analysis (reference value: 80%); type: functional; summary of the method: as §4
[31] = test system: Trypanosoma brucei brucei; experiment: Induction of cell cycle arrest in bloodstream form Trypanosoma brucei brucei 427 assessed as accumulation at 0K+1N cells at 41 nM after 24 hrs by DAPI. staining based epifluorescence microscopic analysis relative to control; type: functional; summary of the method: as §4
DNA [32] = experiment: Competitive binding affinity to Escherichia coli XL-1 pUC18 plasmid DNA at 20 uM after 30 to 120 mins by DAPI staining based spectrofluorimetric method relative to control; type: nucleic-acid assay; details: time 30-120 min; summary of the method: as §5
DNA [33] = experiment: Competitive binding affinity to Escherichia coli XL-1 pUC18 K-DNA at 20 uM after 30 to 120 mins by DAPI staining based spectrofluorimetric method relative to control; type: nucleic-acid assay; details: time 30-120 min; summary of the method: as §5
[34] = test system: Trypanosoma brucei brucei; experiment: Antitrypanosomal activity against Trypanosoma brucei brucei AnTaT 1.1 infected in Balb/cJ mouse assessed as reduction in parasitemia at 40 mg/kg, ip for single dose and measured after 7 to 17 days; type: functional, organism-based; details: time 7-17 day; summary of the method: as §6
[35] = test system: Trypanosoma brucei brucei; experiment: Induction of oxidative stress in bloodstream form Trypanosoma brucei brucei 427 at 250 uM after 20 min by propidium iodide staining based flow cytometric analysis

SMILES: CC(=O)Nc1nc(C(=O)Nc2cc(C(=O)Nc3nc(C(=O)O)c(C(C)C)s3)n(C)c2)c(C(C)C)s1
Activity [1]: 113.1% | Activity (J774 [2]): Non-Toxic | Activity (J774 [3]): Nd(Insoluble) | Activity [4]: inactive

SMILES: CC1CS(=O)(=O)CCN1/N=C/c1ccc([N+](=O)[O-])o1 (stereo not drawn) [NIFURTIMOX]
EC50 [8]: 10000 nM | selectivity ratio [9]: 10 | EC50 [6]: 750 nM | Ratio EC50 [7]: 20

SMILES: Cc1ccc(C(=O)Nc2ccc(S(=O)(=O)O)c3cc(S(=O)(=O)O)cc(S(=O)(=O)O)c23)cc1NC(=O)c1cccc(NC(=O)Nc2cccc(C(=O)Nc3cc(C(=O)Nc4ccc(S(=O)(=O)O)c5cc(S(=O)(=O)O)cc(S(=O)(=O)O)c45)ccc3C)c2)c1 [SURAMIN]
EC50 [8]: 78 nM

SMILES: CC1=CC(=O)c2ccccc2C1=O
Activity [35]: Active

Further lines, with some results ahead:

EC50 [6]: 57 nM
SMILES: CCOC(=O)c1csc(NC(=O)c2csc(NC(=O)c3csc(NC(=O)OC(C)(C)C)n3)n2)n1
EC50 (J774 [5]): 5000 nM | Ratio EC50 [7]: 5

EC50 [8]: 7.1 nM | Activity [12]: inactive | Activity (DNA [19]): inactive | Activity (DNA [20]): 48%
SMILES: CCOC(=O)c1csc(NC(=O)c2cc(NC(=O)c3csc(NC(=O)OC(C)(C)C)n3)cn2C)n1
Activity [10]: 34% | Activity [11]: 44% | Activity [1]: 0.06% | selectivity ratio [9]: 5560 | EC50 (J774 [5]): ≥ 40000 nM | Activity [13]: inactive | Activity [14]: 22% | Activity [15]: 94% | Activity [16]: 6% | Activity [17]: 46% | Activity [18]: 26% | Activity [21]: inactive | Activity [22]: 54.1% | Activity [23]: 10.7% | Activity [24]: 104.6% | Activity [25]: 17.5% | Activity [26]: 84.2% | Activity [27]: 17.2%

EC50 [8]: 41 nM | Activity (DNA [32]): 22% | Activity (DNA [33]): 22%
SMILES: CC(=O)NCC(=O)O.CC(=O)NCC(=O)O.N=C(N)c1ccc(/N=N/Nc2ccc(C(=N)N)cc2)cc1 [DIMINAZENE DIACETURATE]
Activity [28]: 93% | Activity [29]: 7% | Activity [30]: 44% | Activity [31]: 39% | Activity [34]: Active
